ChEMBL document CHEMBL4396943, “The tetrahydroxanthone-dimer phomoxanthone A is a strong inducer of apoptosis in cisplatin-resistant solid cancer cells” (Bioorg Med Chem, 2019)
Activity calls are given as the source filed them. The calls are words filed in the database; no cut-off is given here.

Legend:
A2780cisR [1] = experiment: Induction of apoptosis in human A2780cisR cells assessed as increase in caspase 3 cleavage at 5 uM incubated for 24 hrs by proteome profiler analysis; format: functional, cell-based
Outline: (§1)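 A2780 and A2780CisR cells treated 24 h with 5 µM PXA; apoptosis-related proteins profiled with a human apoptosis antibody array following kit instructions.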

J82 [2] = experiment: Potency index, ratio of cisplatin IC50 to compound IC50 for antiproliferative activity in cisplatin resistant human J82 cells assessed as reduction in cell viability incubated for 72 hrs by MTT assay; format: functional
Outline: (§2)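 Cells seeded in 96-well plates overnight, exposed 72 h to increasing concentrations. MTT (5 mg/ml) added for 15 min, formazan dissolved in DMSO, absorbance read at 544 nm with 690 nm background subtracted. IC50 is the concentration reducing signal by 50%. Three independent experiments in triplicate. CisR sublines made by weekly intermittent cisplatin exposure for 24–30 weeks.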

A2780cisR [3] = experiment: Induction of apoptosis in human A2780cisR cells assessed as increase in activation of caspase 3/7 at 10 uM incubated for 24 hrs by hoechst 33342 staining based fluorescence microscopy (reference value: 0.8%); format: functional
J82 [4] = experiment: Cell cycle arrest in human J82 cells assessed as accumulation at G1 phase at 5 uM incubated for 24 hrs by propidium iodide staining based flow cytometry (reference value: 69.6%); format: functional
Outline: (§3)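 After 24 h exposure, cells washed in ice-cold PBS. About 2 million cells fixed in cold 70% ethanol at −20 °C for at least 24 h. Stained with 0.1% Triton X-100, 200 µg/ml RNase A and 20 µg/ml propidium iodide in PBS, 15 min at 37 °C in the dark. DNA content read by flow cytometry with doublet discrimination. Medium as untreated control, paclitaxel as G2/M control. Three independent experiments.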

Homo sapiens [5] = species: Homo sapiens; experiment: Ratio of IC50 for induction of mitochondrial membrane depolarization in cisplatin resistant human J82 cells to IC50 for induction of mitochondrial membrane depolarization in human A2780cisR cells after 2 hrs by TMRE staining based flow cytometry; format: functional, cell-based
Outline: (§4)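 Cells seeded overnight; complete medium swapped for FBS-free medium just before treatment to avoid TMRE ester cleavage. Exposure to PXA for 1 h, 2 h or 24 h. TMRE staining 20 min, cells collected by trypsinisation, ΔΨm read by flow cytometry. Medium served as negative control, 20 µM CCCP as positive control. Mean ± SEM reported.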

A2780cisR [6] = experiment: Induction of apoptosis in human A2780cisR cells assessed as depolarization of mitochondrial membrane potential incubated for 1 hr by TMRE staining based flow cytometry; format: functional, cell-based; outline: as §4
A2780cisR [7] = experiment: Potency index, ratio of cisplatin IC50 to compound IC50 for antiproliferative activity in human A2780cisR cells assessed as reduction in cell viability incubated for 72 hrs by MTT assay; format: functional; outline: as §2
Homo sapiens [8] = species: Homo sapiens; experiment: Ratio of IC50 for induction of mitochondrial membrane depolarization in human J82 cells to IC50 for induction of mitochondrial membrane depolarization human A2780 cells after 2 hrs by TMRE staining based flow cytometry; format: functional, cell-based; outline: as §4
A2780cisR [9] = experiment: Induction of apoptosis in human A2780cisR cells assessed as decrease in claspin expression at 5 uM incubated for 24 hrs by proteome profiler analysis; format: functional, cell-based; outline: as §1
A2780cisR [10] = experiment: Induction of apoptosis in human A2780cisR cells assessed as decrease in cIAP expression at 5 uM incubated for 24 hrs by proteome profiler analysis; format: functional, cell-based; outline: as §1
A2780 [11] = experiment: Induction of apoptosis in human A2780 cells assessed as increase in activation of caspase 3/7 at 10 uM incubated for 24 hrs by hoechst 33342 staining based fluorescence microscopy (reference value: 1.4%); format: functional
A2780cisR [12] = experiment: Induction of apoptosis in human A2780cisR cells assessed as increase in intracellular calcium level at 10 to 30 uM incubated for 30 mins in presence of 1 mM extracellular calcium by fluorimetry; format: functional, cell-based
Outline: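 Cells seeded in 96-well plates overnight, washed twice with Krebs-HEPES buffer, loaded 1 h at 37 °C in the dark with Oregon Green BAPTA-1 AM (final 3 µM) and Pluronic F-127. Buffer replaced, PXA added, fluorescence at 544 nm recorded for 30 min, with or without 1 mM extracellular Ca2+. Three experiments, mean ± SEM.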

A2780cisR [13] = experiment: Induction of apoptosis in human A2780cisR cells assessed as depolarization of mitochondrial membrane potential at 1 uM incubated for 1 hr by TMRE staining based flow cytometry; format: functional; outline: as §4
MDA-MB-231 [14] = experiment: Potency index, ratio of cisplatin IC50 to compound IC50 for antiproliferative activity in cisplatin-resistant human MDA-MB-231 cells assessed as reduction in cell viability incubated for 72 hrs by MTT assay; format: functional; outline: as §2
MDA-MB-231 [15] = experiment: Potency index, ratio of cisplatin IC50 to compound IC50 for antiproliferative activity in human MDA-MB-231 cells assessed as reduction in cell viability incubated for 72 hrs by MTT assay; format: functional; outline: as §2
A2780cisR [16] = experiment: Induction of apoptosis in human A2780cisR cells assessed as nuclear condensation by measuring reduced size and increased intensity of nuclei at 10 uM incubated for 24 hrs by hoechst 33342 staining based fluorescence microscopy; format: functional, cell-based
A2780 [17] = experiment: Induction of apoptosis in human A2780 cells assessed as depolarization of mitochondrial membrane potential at 1 uM incubated for 2 hrs by TMRE staining based flow cytometry; format: functional; outline: as §4
A2780 [18] = experiment: Induction of apoptosis in human A2780 cells assessed as depolarization of mitochondrial membrane potential afer 24 hrs by TMRE staining based flow cytometry; format: functional, cell-based
Outline: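 Cells seeded overnight; medium switched to FBS-free just before treatment to avoid TMRE ester cleavage. Exposure 1 h, 2 h or 24 h, then TMRE staining for 20 min. Cells trypsinized, centrifuged at 4 °C and read by flow cytometry. Medium as negative control, 20 µM CCCP as positive control. […]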

A2780cisR [19] = experiment: Antiproliferative activity against human A2780cisR cells assessed as reduction in cell viability incubated for 48 hrs by MTT assay; format: functional, cell-based
Outline: (§5)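 Cells seeded overnight in 96-well plates, then exposed to increasing concentrations (compound dissolved in DMSO, diluted in medium) for the stated time. MTT (5 mg/ml in PBS) added for 15 min, formazan dissolved in DMSO, absorbance read at 544 nm minus 690 nm background. IC50 = concentration giving 50% signal decrease. At least three independent experiments in triplicate.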

A2780cisR [20] = experiment: Cell cycle arrest in human A2780cisR cells assessed as accumulation at G1 phase at 10 uM incubated for 24 hrs by propidium iodide staining based flow cytometry (reference value: 68.7%); format: functional; outline: as §3
A2780cisR [21] = experiment: Effect on ROS generation in human A2780cisR cells at 316 nM incubated for 18 hrs by H2DCFDA staining based flow cytometry; format: functional, cell-based
Outline: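 Cells plated in 24-well plates (about 150,000/well) overnight, then exposed 18 h. Washed and moved to phenol red-free, serum-free RPMI-1640, then loaded with 10 µM H2DCF-DA for 30 min at 37 °C in the dark. One aliquot read directly, the other after 250 µM H2O2 for 1 h at 37 °C. DCF fluorescence read by flow cytometry. Three independent experiments.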

J82 [22] = experiment: Antiproliferative activity against human cisplatin resistant J82 cells assessed as reduction in cell viability incubated for 72 hrs by MTT assay; format: functional, cell-based; conditions: J82, 72 h; outline: as §5

CC(=O)OC[C@]12Oc3c(-c4ccc(O)c5c4O[C@@]4(COC(C)=O)C(=C(O)C[C@@H](C)[C@H]4OC(C)=O)C5=O)ccc(O)c3C(=O)C1=C(O)C[C@@H](C)[C@H]2OC(C)=O [PHOMOXANTHONE A]
Activity (A2780cisR [1]): Active
Ratio IC50 (J82 [2]): 4
Activity (A2780cisR [3]): 71%
Activity (J82 [4]): 68%
Ratio IC50 (Homo sapiens [5]): 3
Activity (A2780cisR [6]): Dose-dependent effect
IC50 (A2780cisR [6]): 1.25 µM
Ratio IC50 (A2780cisR [7]): 9
Ratio IC50 (Homo sapiens [8]): 3
Activity (A2780cisR [9]): Active
Activity (A2780cisR [10]): Active
Activity (A2780 [11]): 83%
Activity (A2780cisR [12]): Active
Activity (A2780cisR [13]): 73%
Ratio IC50 (MDA-MB-231 [14]): 2 - 10
Ratio IC50 (MDA-MB-231 [15]): 2 - 10
Activity (A2780cisR [16]): Active
Activity (A2780 [17]): 50%
Activity (A2780 [18]): Dose-dependent effect
IC50 (A2780cisR [19]; read-out: IC50): 1.18 µM
IC50 (A2780cisR [19]; read-out: pIC50 (converted)): 1.17 µM
Activity (A2780cisR [20]): 81.1%
Activity (A2780cisR [21]): inactive
IC50 (J82 [22]): 2.04 µM
